The values below come from ChEMBL document CHEMBL1828578, “Antimalarial activities of new guanidylimidazole and guanidylimidazoline derivatives” (J Med Chem, 2011).

Data set [1] has as its system Plasmodium falciparum. Nature of the data set: Antimalarial activity against […] of Plasmodium falciparum W2 after for 3 days by microdilution technique. The class given is functional, organism-based. The conditions noted are these: W2, 72 h. The procedure, abridged: (§1)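 P. falciparum clones were tested in vitro using a modified semiautomated microdilution technique.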

Data set [2] concerns Plasmodium berghei. Nature of the data set: Antimalarial activity against Plasmodium berghei in exoerythrocytic mouse model assessed as causal prophylaxis at 320 mg/kg/day, po administered one day before infection, on day of infection and one day post infection. It counts as functional, organism-based. Put shortly: (§2)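 P. berghei sporozoite exoerythrocytic mouse model. Compound was ground and suspended in hydroxyethylcellulose plus Tween 80, then given po at several dose levels once daily: the day before, 4 h before, and the day after sporozoite inoculation. Mice alive on day 31 with no parasites in any blood film were scored as protected.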

Data set [3] in a line: Metabolic stability of the compound in rhesus monkey microsomes assessed as half life at 1 uM by LC-MS analysis. It counts as ADME, Macaca mulatta, Microsome.
A short description of data set [4]: Metabolic stability of the compound in human liver microsomes assessed as half life at 1 uM by LC-MS analysis. The class given is ADME, Microsome. Put shortly: (§3)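 Compound at 1 μM final (from 10 or 20 mM DMSO stocks) was incubated with 0.5 mg/mL pooled human or mouse liver microsomes. The mix held 1.3 mM NADP and 3.3 mM MgCl₂ in 0.1 M PBS pH 7.4, and the reaction was started with 1 U/mL G6PD. Incubation was at 37 °C with shaking, and samples were quenched with cold acetonitrile at 0, 10, 20, 30 and 60 min.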
(Liver microsomes are a subcellular fraction often used to study metabolism.)

A short description of data set [5]: Metabolic stability of the compound in mouse liver microsomes assessed as half life at 1 uM by LC-MS analysis. It counts as ADME, Microsome. Put shortly:
as §3

The subject of data set [6] is Plasmodium falciparum. Nature of the data set: Antimalarial activity against […] of Plasmodium falciparum TM91C235 after for 3 days by microdilution technique. The conditions noted are these: TM91C235, 72 h. It counts as functional, organism-based. The procedure, abridged: as §1
Data set [7] has as its system Plasmodium falciparum. The experiment in a line: Antimalarial activity against sporozoites stage of Plasmodium falciparum D6 after 3 days by microdilution technique. The following applies: D6, 72 h, in the assay text read “blood stage” for “sporozoites stage”. The class given is functional, organism-based. Put shortly: as §1
(In general: Dilution methods test growth across graded concentrations, often in twofold steps.)

The test system of data set [8] is Plasmodium berghei. Nature of the data set: Antimalarial activity against Plasmodium berghei in exoerythrocytic mouse model assessed as causal prophylaxis at 160 mg/kg/day, po administered one day before infection, on day of infection and one day post infection. The class given is functional, organism-based. Put shortly: as §2
The test system of data set [9] is Plasmodium cynomolgi. The experiment in a line: Antimalarial activity against sporozoites stage of Plasmodium cynomolgi infected in Rhesus monkey assessed as delay in patency at 0.316 mg/kg/day, po administered one day before infection, on day of infection and one day post infection. It counts as functional. The procedure, abridged: (§4)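 Causal prophylaxis test in Rhesus monkeys inoculated with P. cynomolgi sporozoites, two monkeys per group. Drug was given orally on days −1, 0 and +1 relative to inoculation. Patency was the first day parasites were detected in blood smears, and the delay was counted against vehicle-treated controls.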

The test system of data set [10] is Plasmodium cynomolgi. The experiment in a line: Antimalarial activity against sporozoites stage of Plasmodium cynomolgi infected in Rhesus monkey assessed as delay in patency at 50 mg/kg/day, po administered one day before infection, on day of infection and one day post infection. The class given is functional. Put shortly:
as §4

In data set [11] the test system is Plasmodium cynomolgi. Nature of the data set: Antimalarial activity against sporozoites stage of Plasmodium cynomolgi infected in Rhesus monkey assessed as delay in patency at 1.78 mg/kg/day, po administered one day before infection, on day of infection and one day post infection. It counts as functional. The procedure, abridged:
as §4

The structures appear in SMILES notation. Values after ≈ are worked out from the molar mass of the structure shown. Active and inactive are the calls of the source.

By IC50 is commonly meant the concentration at which inhibition is half-maximal. As a reminder, the half-life is the time needed for the level to fall by half in the phase considered. In the case of `CC(C)n1ccnc1/N=C(/Nc1ccc(Cl)c(Cl)c1)N1CCCCC1`, the IC50 with Plasmodium falciparum [1] was 0.3 µg/mL (≈ 0.789 µM); in the data set with Plasmodium falciparum [6], 0.3 µg/mL (≈ 0.789 µM); with Plasmodium falciparum [7] it was 0.5 µg/mL (≈ 1.31 µM). For the same compound, the result in the data set with Plasmodium berghei [2] and with Plasmodium berghei [8] was inactive. In addition, the figures for the half-life at 1 µM in data set [3], in [4] and in data set [5] were 7.8 min, 27 min and 19.7 min, respectively.
With `CC(C)n1ccnc1/N=C(\N)Nc1ccc(Cl)c(Cl)c1`, the IC50 in the data set with Plasmodium falciparum [1] stood at 0.7 µg/mL (≈ 2.24 µM); in the data set on Plasmodium falciparum [6], 2.4 µg/mL (≈ 7.69 µM); in the data set with Plasmodium falciparum [7], 2.8 µg/mL (≈ 8.97 µM). Also, the result in the data set with Plasmodium berghei [2] and with Plasmodium berghei [8] was Active. For the same compound, the half-life at 1 µM in data set [3] was more than 60 min; in data set [4] it was more than 60 min; in [5], 27.7 min.
Consider `COc1cc(C)c2c(Oc3cccc(C(F)(F)F)c3)c(OC)cc(NC(C)CCCN)c2n1` (stereo not drawn) [TAFENOQUINE], for which, in the data set on Plasmodium cynomolgi [9], the Time was 2 days.
In the case of `CC(C)N/C(=N\c1nccn1C(C)C)Nc1ccc(Cl)c(Cl)c1`, the IC50 in the data set on Plasmodium falciparum [1] turned out to be 0.8 µg/mL (≈ 2.26 µM); in the data set with Plasmodium falciparum [6], 2.4 µg/mL (≈ 6.77 µM); with Plasmodium falciparum [7], 2.6 µg/mL (≈ 7.34 µM). In addition, the Time with Plasmodium cynomolgi [10] was determined as 9 days. Also, the half-life at 1 µM in [3] was found to be 7.8 min; in [4], 22.5 min; in data set [5] it was 5.9 min.
For the compound `COc1cc(NC(C)CCCN)c2ncccc2c1` (stereo not drawn) [PRIMAQUINE], in the data set on Plasmodium cynomolgi [11], the Time turned out to be 5 days.
Turning to `CC(C)(C)n1ccnc1/N=C(\N)Nc1ccc(Cl)c(Cl)c1`, the IC50 with Plasmodium falciparum [1] is 0.4 µg/mL (≈ 1.23 µM); with Plasmodium falciparum [6], 1.2 µg/mL (≈ 3.68 µM); with Plasmodium falciparum [7], 1.6 µg/mL (≈ 4.9 µM). Further, the result in the data set with Plasmodium berghei [2] and with Plasmodium berghei [8] was inactive. The half-life at 1 µM was 45 min in data set [3], more than 60 min in data set [4] and 48 min in [5].
